Measured values reported in ChEMBL document CHEMBL1671716, “Antimicrobial susceptibility patterns for recent clinical isolates of anaerobic bacteria in South Korea” (2010).

Assays:
Phocaeicola vulgatus [1] = test: Antimicrobial activity against Bacteroides vulgatus assessed as percent susceptible isolates after 48 hrs by agar dilution method; assay type: functional
Bacteroides caccae [2] = test: Antimicrobial activity against Bacteroides caccae assessed as percent susceptible isolates after 48 hrs by agar dilution method; assay type: functional
Prevotella buccae [3] = test: Antimicrobial activity against Prevotella buccae after 48 hrs by agar dilution method; assay type: functional; settings: Segatella buccae
Summary of the method: (§1)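 CLSI agar dilution (M11-A7); inoculum 10^5 CFU applied by replicator; plates incubated anaerobically 48 h at 37°C. For piperacillin-tazobactam, tazobactam held constant at 4 μg/ml.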

Clostridium perfringens = test: Antimicrobial activity against Clostridium perfringens after 48 hrs by agar dilution method; assay type: functional
Anaerococcus prevotii = test: Antimicrobial activity against Anaerococcus prevotii after 48 hrs by agar dilution method; assay type: functional
Summary of the method: (§2)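 MICs on clinical anaerobe isolates by the CLSI agar dilution method. Inoculum of 10^5 CFU applied with a Steers replicator. Plates incubated 48 h at 37°C in an anaerobic chamber.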

Bifidobacterium sp. [4] = test: Antimicrobial activity against Bifidobacterium sp. after 48 hrs by agar dilution method; assay type: functional; summary of the method: as §2
Bacteroides fragilis = test: Antimicrobial activity against Bacteroides fragilis assessed as percent susceptible isolates after 48 hrs by agar dilution method; assay type: functional
[5] = system: Parabacteroides distasonis; test: Antimicrobial activity against Bacteroides distasonis assessed as percent resistant isolates after 48 hrs by agar dilution method; assay type: functional
Summary of the method: (§3)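 CLSI agar dilution on recent Korean clinical anaerobe isolates. Inoculum 10^5 CFU per spot by replicator. Plates incubated in an anaerobic chamber at 37°C for 48 h. For piperacillin plus tazobactam, tazobactam was held constant at 4 μg/ml. Resistance and susceptibility rates derived from MICs.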

Eggerthella lenta [6] = test: Antimicrobial activity against Eubacterium lentum assessed as percent resistant isolates after 48 hrs by agar dilution method; assay type: functional; summary of the method: as §3
Finegoldia magna [7] = test: Antimicrobial activity against Finegoldia magna assessed as percent resistant isolates after 48 hrs by agar dilution method; assay type: functional; summary of the method: as §3
Schaalia odontolytica [8] = test: Antimicrobial activity against Actinomyces odontolyticus assessed as percent susceptible isolates after 48 hrs by agar dilution method; assay type: functional
Eggerthella lenta [9] = test: Antimicrobial activity against Eubacterium lentum assessed as percent susceptible isolates after 48 hrs by agar dilution method; assay type: functional; summary of the method: as §1
Bifidobacterium sp. [10] = test: Antimicrobial activity against Bifidobacterium sp. assessed as percent resistant isolates after 48 hrs by agar dilution method; assay type: functional; summary of the method: as §3
Bacteroides ovatus [11] = test: Antimicrobial activity against Bacteroides ovatus after 48 hrs by agar dilution method; assay type: functional; summary of the method: as §2
Prevotella intermedia [12] = test: Antimicrobial activity against Prevotella intermedia after 48 hrs by agar dilution method; assay type: functional; summary of the method: as §1
Parvimonas micra = test: Antimicrobial activity against Peptostreptococcus micros after 48 hrs by agar dilution method; assay type: functional; summary of the method: as §1
Schaalia odontolytica [13] = test: Antimicrobial activity against Actinomyces odontolyticus assessed as percent resistant isolates after 48 hrs by agar dilution method; assay type: functional; summary of the method: as §3
Prevotella bivia [14] = test: Antimicrobial activity against Prevotella bivia after 48 hrs by agar dilution method; assay type: functional; summary of the method: as §1
[15] = system: Peptostreptococcus anaerobius; test: Antimicrobial activity against Peptostreptococcus anaerobius after 48 hrs by agar dilution method; assay type: functional; summary of the method: as §1
Clostridioides difficile [16] = test: Antimicrobial activity against Clostridium difficile after 48 hrs by agar dilution method; assay type: functional
[17] = system: Bifidobacterium adolescentis; test: Antimicrobial activity against Bifidobacterium adolescentis after 48 hrs by agar dilution method; assay type: functional; summary of the method: as §2
[18] = system: Parabacteroides distasonis; test: Antimicrobial activity against Bacteroides distasonis assessed as percent susceptible isolates after 48 hrs by agar dilution method; assay type: functional
Prevotella buccae [19] = test: Antimicrobial activity against Prevotella buccae assessed as percent resistant isolates after 48 hrs by agar dilution method; assay type: functional, Segatella buccae; summary of the method: as §3
[20] = system: Bacteroides thetaiotaomicron; test: Antimicrobial activity against Bacteroides thetaiotaomicron assessed as percent susceptible isolates after 48 hrs by agar dilution method; assay type: functional
Bifidobacterium sp. [21] = test: Antimicrobial activity against Bifidobacterium sp. assessed as percent susceptible isolates after 48 hrs by agar dilution method; assay type: functional; summary of the method: as §1
[22] = system: Bacteroides thetaiotaomicron; test: Antimicrobial activity against Bacteroides thetaiotaomicron after 48 hrs by agar dilution method; assay type: functional; summary of the method: as §2
Schaalia meyeri [23] = test: Antimicrobial activity against Actinomyces meyeri assessed as percent resistant isolates after 48 hrs by agar dilution method; assay type: functional; summary of the method: as §3
Hoylesella oralis [24] = test: Antimicrobial activity against Prevotella oralis assessed as percent susceptible isolates after 48 hrs by agar dilution method; assay type: functional
Summary of the method: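 CLSI agar dilution MIC testing of clinical isolates. 10^5 CFU spotted by replicator, plates incubated 48 h at 37°C in an anaerobic chamber. Susceptibility rates derived from the MICs.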

Finegoldia magna [25] = test: Antimicrobial activity against Finegoldia magna assessed as percent susceptible isolates after 48 hrs by agar dilution method; assay type: functional; summary of the method: as §1
Fusobacterium necrogenes = test: Antimicrobial activity against Fusobacterium necrogenes after 48 hrs by agar dilution method; assay type: functional; summary of the method: as §1
Prevotella buccae [26] = test: Antimicrobial activity against Prevotella buccae assessed as percent susceptible isolates after 48 hrs by agar dilution method; assay type: functional, Segatella buccae; summary of the method: as §1
Prevotella intermedia [27] = test: Antimicrobial activity against Prevotella intermedia assessed as percent resistant isolates after 48 hrs by agar dilution method; assay type: functional; summary of the method: as §3
Bacteroides ovatus [28] = test: Antimicrobial activity against Bacteroides ovatus assessed as percent resistant isolates after 48 hrs by agar dilution method; assay type: functional; summary of the method: as §3
Bacteroides caccae [29] = test: Antimicrobial activity against Bacteroides caccae assessed as percent resistant isolates after 48 hrs by agar dilution method; assay type: functional; summary of the method: as §3
Actinomyces israelii = test: Antimicrobial activity against Actinomyces israelii assessed as percent resistant isolates after 48 hrs by agar dilution method; assay type: functional; summary of the method: as §3
[30] = system: Peptostreptococcus anaerobius; test: Antimicrobial activity against Peptostreptococcus anaerobius assessed as percent susceptible isolates after 48 hrs by agar dilution method; assay type: functional; summary of the method: as §3
Clostridioides difficile [31] = test: Antimicrobial activity against Clostridium difficile assessed as percent susceptible isolates after 48 hrs by agar dilution method; assay type: functional
[32] = system: Bifidobacterium adolescentis; test: Antimicrobial activity against Bifidobacterium adolescentis assessed as percent susceptible isolates after 48 hrs by agar dilution method; assay type: functional
Eubacterium sp. [33] = test: Antimicrobial activity against Eubacterium sp. assessed as percent resistant isolates after 48 hrs by agar dilution method; assay type: functional; summary of the method: as §3
Actinomyces naeslundii = test: Antimicrobial activity against Actinomyces naeslundii after 48 hrs by agar dilution method; assay type: functional; summary of the method: as §2
Fusobacterium nucleatum = test: Antimicrobial activity against Fusobacterium nucleatum after 48 hrs by agar dilution method; assay type: functional; summary of the method: as §1
Prevotella bivia [34] = test: Antimicrobial activity against Prevotella bivia assessed as percent resistant isolates after 48 hrs by agar dilution method; assay type: functional; summary of the method: as §3
Phocaeicola vulgatus [35] = test: Antimicrobial activity against Bacteroides vulgatus after 48 hrs by agar dilution method; assay type: functional; summary of the method: as §2
Hoylesella oralis [36] = test: Antimicrobial activity against Prevotella oralis assessed as percent resistant isolates after 48 hrs by agar dilution method; assay type: functional; summary of the method: as §3
[37] = system: Porphyromonas asaccharolytica; test: Antimicrobial activity against Porphyromonas asaccharolytica after 48 hrs by agar dilution method; assay type: functional; summary of the method: as §1
Schaalia meyeri [38] = test: Antimicrobial activity against Actinomyces meyeri assessed as percent susceptible isolates after 48 hrs by agar dilution method; assay type: functional
Eubacterium sp. [39] = test: Antimicrobial activity against Eubacterium sp. assessed as percent susceptible isolates after 48 hrs by agar dilution method; assay type: functional; summary of the method: as §1
Finegoldia magna [40] = test: Antimicrobial activity against Finegoldia magna after 48 hrs by agar dilution method; assay type: functional; summary of the method: as §1

CO[C@@]1(NC(=O)Cc2cccs2)C(=O)N2C(C(=O)O)=C(COC(N)=O)CS[C@@H]21 [CEFOXITIN]
79%: Activity (Bacteroides fragilis)
4 µg/mL: MIC90 (Prevotella intermedia [12])
32 µg/mL: MIC90 (Prevotella buccae [3]) | MIC50 (Bacteroides ovatus [11]) | MIC90 (Bacteroides ovatus [11]) | MIC90 (Prevotella bivia [14]) | MIC50 [22] | MIC90 [22] | MIC50 (Phocaeicola vulgatus [35]) | MIC90 (Phocaeicola vulgatus [35])
0.06 µg/mL: MIC (Fusobacterium necrogenes) | MIC (Fusobacterium nucleatum) | MIC [37]
64 µg/mL: MIC (Clostridioides difficile [16]) | MIC50 (Clostridioides difficile [16])
0.5 µg/mL: MIC50 (Anaerococcus prevotii) | MIC50 (Finegoldia magna [40])
1 µg/mL: MIC50 (Prevotella buccae [3]) | MIC50 (Clostridium perfringens) | MIC90 (Anaerococcus prevotii) | MIC50 (Parvimonas micra) | MIC50 (Prevotella bivia [14]) | MIC50 [15] | MIC90 (Finegoldia magna [40])
25%: Activity (Phocaeicola vulgatus [1]) | Activity (Bacteroides caccae [2]) | Activity [18] | Activity [20]
16 µg/mL: MIC90 (Bifidobacterium sp. [4]) | MIC90 (Parvimonas micra) | MIC90 [15] | MIC90 [17] | MIC90 (Actinomyces naeslundii)
> 128 µg/mL: MIC90 (Clostridioides difficile [16])
2 µg/mL: MIC90 (Clostridium perfringens) | MIC50 (Bifidobacterium sp. [4]) | MIC50 (Prevotella intermedia [12]) | MIC50 [17] | MIC50 (Actinomyces naeslundii)
7%: Activity [5] | Activity (Bacteroides ovatus [28]) | Activity (Bacteroides caccae [29])
100%: Activity (Finegoldia magna [25]) | Activity [30]
0%: Activity (Eggerthella lenta [6]) | Activity (Finegoldia magna [7]) | Activity (Bifidobacterium sp. [10]) | Activity (Schaalia odontolytica [13]) | Activity (Prevotella buccae [19]) | Activity (Schaalia meyeri [23]) | Activity (Prevotella intermedia [27]) | Activity (Actinomyces israelii) | Activity (Clostridioides difficile [31]) | Activity (Eubacterium sp. [33]) | Activity (Prevotella bivia [34]) | Activity (Hoylesella oralis [36])
92%: Activity (Schaalia odontolytica [8]) | Activity (Eggerthella lenta [9]) | Activity (Bifidobacterium sp. [21]) | Activity [32] | Activity (Schaalia meyeri [38]) | Activity (Eubacterium sp. [39])
89%: Activity (Hoylesella oralis [24]) | Activity (Prevotella buccae [26])
